ChEMBL document CHEMBL3994609, “Model-Based Discovery of Synthetic Agonists for the Zn2+-Sensing G-Protein-Coupled Receptor 39 (GPR39) Reveals Novel Biological Functions” (J Med Chem, 2017)
Activity calls are given as the source filed them. The calls are words filed in the database; no cut-off is given here.

Key:
[1] = target: T1, G-protein coupled receptor 39 (Homo sapiens, UniProt O43194); experiment: (§1) Agonist activity at human GPR39 expressed in HEK293 cells co-expressing Galphaq assessed as myo-[2-3H]inositol phosphate accumulation in presence of 10 uM Zn2+ measured after 75 mins by scintillation proximity assay; type: functional, cell-based
T1 sequence (O43194 whole entry): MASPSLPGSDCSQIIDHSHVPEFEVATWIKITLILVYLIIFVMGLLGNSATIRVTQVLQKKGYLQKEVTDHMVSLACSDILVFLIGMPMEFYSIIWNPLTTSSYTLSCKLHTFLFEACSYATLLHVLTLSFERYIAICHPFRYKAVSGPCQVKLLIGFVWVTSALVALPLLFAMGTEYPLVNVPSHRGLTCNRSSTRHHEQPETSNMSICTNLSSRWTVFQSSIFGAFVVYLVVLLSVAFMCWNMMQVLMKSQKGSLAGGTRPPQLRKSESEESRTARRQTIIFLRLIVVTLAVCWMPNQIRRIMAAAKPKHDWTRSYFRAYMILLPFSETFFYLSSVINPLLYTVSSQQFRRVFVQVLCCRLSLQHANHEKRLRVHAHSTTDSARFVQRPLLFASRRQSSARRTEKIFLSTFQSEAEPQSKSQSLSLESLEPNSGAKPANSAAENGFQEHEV

[2] = target: T2, G-protein coupled receptor 39 (Homo sapiens) (UniProt O43194); experiment: Agonist activity at human GPR39 expressed in HEK293 cells co-expressing Galphaq assessed as myo-[2-3H]inositol phosphate accumulation in presence of 1 uM Zn2+ measured after 75 mins by scintillation proximity assay; type: functional, cell-based
T2 sequence (whole entry): T1 sequence (O43194 whole entry)

[3] = target: T2, G-protein coupled receptor 39 (Homo sapiens); experiment: Agonist activity at human GPR39 expressed in HEK293 cells co-expressing Galphaq assessed as myo-[2-3H]inositol phosphate accumulation in presence of 10 uM Zn2+ measured after 75 mins by scintillation proximity assay relative to zinc; type: functional, cell-based
[4] = target: T2, G-protein coupled receptor 39 (Homo sapiens); experiment: (§2) Agonist activity at human GPR39 expressed in HEK293 cells co-expressing Galphaq assessed as myo-[2-3H]inositol phosphate accumulation measured after 75 mins by scintillation proximity assay; type: functional, cell-based
[5] = target: T2, G-protein coupled receptor 39 (Homo sapiens); experiment: Agonist activity at human GPR39 expressed in HEK293 cells co-expressing Galphaq assessed as myo-[2-3H]inositol phosphate accumulation in presence of 100 nM Zn2+ measured after 75 mins by scintillation proximity assay; type: functional, cell-based
[6] = target: T3, C-C chemokine receptor type 1 (Homo sapiens) (UniProt P32246); experiment: Agonist activity at full length human CCR1 assessed as myo-[2-3H]inositol phosphate accumulation measured after 75 mins by scintillation proximity assay; type: functional
T3 sequence (whole entry): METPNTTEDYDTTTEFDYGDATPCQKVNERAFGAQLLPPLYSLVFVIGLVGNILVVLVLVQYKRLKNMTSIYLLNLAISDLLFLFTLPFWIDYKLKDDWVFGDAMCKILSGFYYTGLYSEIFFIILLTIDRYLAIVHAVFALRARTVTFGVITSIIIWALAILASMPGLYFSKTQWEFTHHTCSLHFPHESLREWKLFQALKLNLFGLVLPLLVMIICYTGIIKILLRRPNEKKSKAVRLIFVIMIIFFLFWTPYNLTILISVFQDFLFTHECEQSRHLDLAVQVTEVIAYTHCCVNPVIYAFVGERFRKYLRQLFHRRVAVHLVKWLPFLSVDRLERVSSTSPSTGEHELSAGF

[7] = target: Motilin receptor (Homo sapiens) (UniProt O43193); experiment: Agonist activity at human motilin receptor (412 residues) assessed as myo-[2-3H]inositol phosphate accumulation in presence of 10 uM Zn2+ measured after 75 mins by scintillation proximity assay; type: functional
[8] = target: T4, G-protein coupled receptor 39 (Mus musculus) (UniProt Q5U431); experiment: Agonist activity at GPR39 in primary gastric mucosal cells isolated from C57BL/6 mouse assessed as inhibition of isoproterenol-induced ghrelin secretion at 1 uM in presence of 10 uM of Zn2+ and somatostatin receptor antagonist BIM-23627 measured after 4 hrs by ELISA
T4 sequence (whole entry): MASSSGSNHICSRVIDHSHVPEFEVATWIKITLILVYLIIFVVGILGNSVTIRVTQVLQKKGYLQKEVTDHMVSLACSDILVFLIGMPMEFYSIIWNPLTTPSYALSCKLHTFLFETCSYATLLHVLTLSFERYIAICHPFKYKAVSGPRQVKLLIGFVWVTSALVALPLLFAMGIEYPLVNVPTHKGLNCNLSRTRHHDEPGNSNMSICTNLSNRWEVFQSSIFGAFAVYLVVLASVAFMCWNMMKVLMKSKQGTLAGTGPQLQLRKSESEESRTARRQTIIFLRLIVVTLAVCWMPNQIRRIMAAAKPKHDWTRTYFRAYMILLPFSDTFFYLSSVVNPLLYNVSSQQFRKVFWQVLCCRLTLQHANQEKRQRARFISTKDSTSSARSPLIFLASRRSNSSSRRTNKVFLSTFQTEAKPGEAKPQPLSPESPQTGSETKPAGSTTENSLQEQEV
Method in brief: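 Primary gastric mucosal cell cultures from mice, incubated the day after preparation with ligands at 1 μM with 10 μM Zn2+ (with or without a somatostatin receptor antagonist) in triplicate for 4 h. Acyl-ghrelin in supernatant measured by ELISA, expressed as percent of medium-alone cells; n=5–7; unpaired t-test with Welch's correction versus vehicle.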

[9] = tested on: Primary gastric mucosal cell; experiment: Induction of CGRP-induced somatostatin release in primary gastric mucosal cells isolated from GPR39 deficient C57BL/6 mouse at 1 uM in presence of 10 uM of Zn2+ measured after 4 hrs by radioimmunoassay; type: functional, cell-based
Method in brief: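 Primary gastric mucosal cells from GPR39-KO mice, day after preparation, exposed to ligands (1 μM, 10 μM Zn2+) in triplicate for 4 h; supernatant somatostatin measured by in-house RIA and expressed as percent of medium-alone secretion; 10 nM CGRP used as a comparator stimulus; n=2.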

[10] = target: Growth hormone secretagogue receptor type 1 (Homo sapiens) (UniProt Q92847); experiment: Agonist activity at human ghrelin receptor ([…]) assessed as myo-[2-3H]inositol phosphate accumulation in presence of 10 uM Zn2+ measured after 75 mins by scintillation proximity assay; type: functional
[11] = target: T3, C-C chemokine receptor type 1 (Homo sapiens); experiment: Agonist activity at full length human CCR1 assessed as myo-[2-3H]inositol phosphate accumulation in presence of 10 uM Zn2+ measured after 75 mins by scintillation proximity assay; type: functional
[12] = target: Growth hormone secretagogue receptor type 1 (Homo sapiens) (UniProt Q92847); experiment: Agonist activity at human ghrelin receptor ([…]) assessed as myo-[2-3H]inositol phosphate accumulation measured after 75 mins by scintillation proximity assay; type: functional
[13] = target: C-C chemokine receptor type 5 (Macaca mulatta) (UniProt P61813); experiment: Agonist activity at full length rhesus monkey CCR5 assessed as myo-[2-3H]inositol phosphate accumulation measured after 75 mins by scintillation proximity assay; type: functional
[14] = target: T1, G-protein coupled receptor 39; experiment: as §2; type: functional, cell-based
[15] = target: Neuromedin-U receptor 2 (Homo sapiens) (UniProt Q9GZQ4); experiment: Agonist activity at human NMU2 receptor assessed as myo-[2-3H]inositol phosphate accumulation measured after 75 mins by scintillation proximity assay; type: functional
[16] = target: Motilin receptor (Homo sapiens) (UniProt O43193); experiment: Agonist activity at human motilin receptor (412 residues) assessed as myo-[2-3H]inositol phosphate accumulation measured after 75 mins by scintillation proximity assay; type: functional
[17] = target: T1, G-protein coupled receptor 39; experiment: (§3) Agonist activity at GPR39 (unknown origin) expressed in COS7 cells co-expressing Galphas assessed as increase in intracellular cAMP level in presence of 3 uM Zn2+ measured after 30 mins by chemiluminescence assay; type: functional, cell-based
[18] = target: T2, G-protein coupled receptor 39 (Homo sapiens); experiment: as §3; type: functional, cell-based
[19] = target: T4, G-protein coupled receptor 39 (Mus musculus); experiment: Agonist activity at GPR39 in primary gastric mucosal cells isolated from C57BL/6 mouse assessed as inhibition of basal ghrelin secretion at 1 uM in presence of 10 uM of Zn2+ measured after 4 hrs by ELISA relative to basal level
[20] = target: T4, G-protein coupled receptor 39 (Mus musculus); experiment: Agonist activity at GPR39 in primary gastric mucosal cells isolated from C57BL/6 mouse assessed as myo-[2-3H]inositol phosphate accumulation in presence of 10 uM Zn2+ measured after 75 mins by scintillation proximity assay; type: functional
Method in brief: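 Primary murine gastric mucosal cell cultures stimulated with ligand plus 10 μM Zn2+; inositol phosphate turnover read out as for the transfected-cell IP accumulation assay.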

[21] = target: T2, G-protein coupled receptor 39 (Homo sapiens); experiment: Agonist activity at GPR39 (unknown origin) expressed in COS7 cells co-expressing Galphas assessed as increase in intracellular cAMP level measured after 30 mins by chemiluminescence assay; type: functional, cell-based
[22] = Increase in CGRP-induced somatostatin release in primary gastric mucosal cells isolated from GPR39 deficient C57BL/6 mouse at 1 uM in presence of 10 uM of Zn2+ measured after 4 hrs by radioimmunoassay relative to control; type: functional, Primary gastric mucosal cell; details: in the assay text read “C57BL/6 mouse” for “GPR39 deficient C57BL/6 mouse”
[23] = target: C-C chemokine receptor type 5 (Macaca mulatta) (UniProt P61813); experiment: Agonist activity at full length monkey CCR5 assessed as myo-[2-3H]inositol phosphate accumulation in presence of 10 uM Zn2+ measured after 75 mins by scintillation proximity assay; type: functional
[24] = target: T5, G-protein coupled receptor 39 (Mus musculus, UniProt Q5U431); experiment: Agonist activity at mouse GPR39 expressed in HEK293 cells co-expressing Galphaq assessed as myo-[2-3H]inositol phosphate accumulation in presence of 10 uM Zn2+ measured after 75 mins by scintillation proximity assay; type: functional, cell-based
T5 sequence (Q5U431 whole entry): T4 sequence (whole entry)

[25] = target: Neuromedin-U receptor 2 (Homo sapiens) (UniProt Q9GZQ4); experiment: Agonist activity at human NMU2 receptor assessed as myo-[2-3H]inositol phosphate accumulation in presence of 10 uM Zn2+ measured after 75 mins by scintillation proximity assay; type: functional
[26] = target: T2, G-protein coupled receptor 39 (Homo sapiens); experiment: as §1; type: functional, cell-based

Sequence of Growth hormone secretagogue receptor type 1 (Homo sapiens) (Q92847 whole entry): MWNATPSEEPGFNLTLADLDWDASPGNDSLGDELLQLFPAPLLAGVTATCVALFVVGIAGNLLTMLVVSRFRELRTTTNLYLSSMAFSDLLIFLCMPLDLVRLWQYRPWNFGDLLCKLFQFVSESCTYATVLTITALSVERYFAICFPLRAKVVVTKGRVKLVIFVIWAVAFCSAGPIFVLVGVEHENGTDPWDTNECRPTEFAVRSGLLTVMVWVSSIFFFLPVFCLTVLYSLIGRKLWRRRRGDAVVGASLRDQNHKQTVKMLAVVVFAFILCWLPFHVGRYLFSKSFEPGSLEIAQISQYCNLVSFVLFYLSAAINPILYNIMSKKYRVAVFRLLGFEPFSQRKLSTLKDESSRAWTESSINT
Sequence of Motilin receptor (Homo sapiens) (O43193 whole entry): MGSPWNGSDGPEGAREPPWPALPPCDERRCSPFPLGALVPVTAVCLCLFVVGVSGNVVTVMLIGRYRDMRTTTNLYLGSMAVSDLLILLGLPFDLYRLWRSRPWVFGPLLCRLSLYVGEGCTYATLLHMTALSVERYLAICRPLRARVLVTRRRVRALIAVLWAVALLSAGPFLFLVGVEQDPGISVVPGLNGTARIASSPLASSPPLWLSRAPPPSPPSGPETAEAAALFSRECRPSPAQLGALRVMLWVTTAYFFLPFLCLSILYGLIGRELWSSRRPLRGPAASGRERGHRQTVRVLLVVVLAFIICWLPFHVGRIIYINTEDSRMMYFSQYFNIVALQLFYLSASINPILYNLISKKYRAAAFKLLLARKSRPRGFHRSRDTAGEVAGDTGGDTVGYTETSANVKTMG
Sequence of Neuromedin-U receptor 2 (Homo sapiens) (Q9GZQ4 whole entry): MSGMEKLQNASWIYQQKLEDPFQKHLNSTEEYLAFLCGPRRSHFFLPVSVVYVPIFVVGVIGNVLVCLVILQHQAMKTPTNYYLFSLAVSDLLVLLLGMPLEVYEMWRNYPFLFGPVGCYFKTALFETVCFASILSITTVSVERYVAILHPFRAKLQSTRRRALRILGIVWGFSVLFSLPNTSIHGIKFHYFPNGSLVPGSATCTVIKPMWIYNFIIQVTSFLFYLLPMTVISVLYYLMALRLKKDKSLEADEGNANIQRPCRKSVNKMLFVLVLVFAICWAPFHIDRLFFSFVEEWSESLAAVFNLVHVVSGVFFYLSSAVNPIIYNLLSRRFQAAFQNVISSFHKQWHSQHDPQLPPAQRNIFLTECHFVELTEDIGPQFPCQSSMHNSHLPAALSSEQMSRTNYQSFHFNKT

O=C1/C(=C/NCCCO)C(c2ccccc2)=NN1c1nc2ccccc2s1
EC50 [1]: 200 nM
Activity [2]: Dose-dependent effect
fold change (FC) [3]: 2
Activity [4]: inactive
Activity [5]: inactive

Cc1nn(-c2ncnc3nc[nH]c23)c2c1C(OCc1cc(F)cc3c1OCOC3)CC(=O)N2 (centres undefined)
Activity [6]: inactive
Activity [7]: inactive
inhibition [8]: inactive
Activity [9]: inactive
Activity [10]: inactive
Activity [11]: inactive
EC50 [1]: 1.5 nM
Activity [12]: inactive
Activity [13]: inactive
EC50 [14]: 30 nM
Activity [15]: inactive
Activity [16]: inactive
EC50 [17]: 12 nM
Activity [18]: Dose-dependent effect
inhibition [19]: 61%
Activity [20]: Dose-dependent effect
Activity [21]: inactive
Activity [22]: 82%
Activity [23]: inactive
EC50 [24]: 2.6 nM
Activity [25]: inactive

Cc1cc(C)nc(-n2nc(C)c3c2NC(=O)CC3c2ccc(COc3cccc(Cl)c3)cc2)n1 (centres undefined)
Activity [26]: Active
fold change (FC) [3]: 2
EC50 [14]: 3000 nM
